Measurements reported in ChEMBL document CHEMBL1151956, “Sucutiniranes C-F, cassane-type diterpenes from Bowdichia nitida” (J Nat Prod, 2009).
Active and inactive are the calls of the source. No cut-off for these calls is given here.

Experiments:
HL-60 [1] = experiment: Cytotoxicity against human HL60 cells at 50 uM after 48 hrs by MTT assay; format: functional, cell-based
MCF7 [2] = experiment: Cytotoxicity against human MCF7 cells at 50 uM after 48 hrs by MTT assay; format: functional, cell-based
HCT-116 [3] = experiment: Cytotoxicity against human HCT116 cells at 50 uM after 48 hrs by MTT assay; format: functional, cell-based
Plasmodium falciparum = experiment: Antiplasmodial activity against Plasmodium falciparum 3D7; format: functional, organism-based
HL-60 [4] = experiment: Cytotoxicity against human HL60 cells after 48 hrs by MTT assay; format: functional, cell-based; conditions: HL-60, 48 h
Method in brief: (§1)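 Cells seeded in 96-well plates, HL-60 at 1 × 10^4 cells/well and HCT-116 and MCF-7 at 5 × 10^3 cells/well, then preincubated 24 h at 37 °C in humidified 5% CO2. Compounds were added at graded concentrations and incubated for 48 h at 37 °C. MTT (5 mg/mL) was added for 2 h, and formazan was dissolved in 10% SDS/0.01 N HCl. Absorbance was read at 550 and 700 nm. Triplicate wells were used, and IC50 was taken from percent living cells versus controls.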

MCF7 [5] = experiment: Cytotoxicity against human MCF7 cells after 48 hrs by MTT assay; format: functional, cell-based; conditions: MCF7, 48 h; method in brief: as §1
HCT-116 [6] = experiment: Cytotoxicity against human HCT116 cells after 48 hrs by MTT assay; format: functional, cell-based; conditions: HCT-116, 48 h; method in brief: as §1

CC(=O)O[C@H]1Cc2c(cc3occc3c2C)[C@@]2(C)CCCC(C)(C)[C@H]12
Activity (HL-60 [1]): inactive | Activity (MCF7 [2]): inactive | Activity (HCT-116 [3]): inactive | Activity (Plasmodium falciparum): inactive

Cc1c2c(cc3occc13)[C@@]1(C)CCCC(C)(C)[C@@H]1C=C2
Activity (HL-60 [1]): inactive | Activity (MCF7 [2]): inactive | Activity (HCT-116 [3]): inactive | Activity (Plasmodium falciparum): inactive

CC(=O)O[C@H]1C[C@H]2[C@@H](C)C3=CC(=O)O[C@@H]3C[C@@H]2[C@@]2(C)CCCC(C)(C)[C@H]12 [12-DEOXY-SUCUTINIRANE A]
IC50 (HL-60 [4]): 32 µM

CC(=O)O[C@H]1C[C@H]2[C@@H](C)C3=CC(=O)O[C@]3(O)C[C@@H]2[C@@]2(C)CCCC(C)(C)[C@H]12 [SUCUTINIRANE A]
IC50 (HL-60 [4]): 14 µM

CC(=O)O[C@H]1[C@H](O)[C@H]2[C@@H](C)c3ccoc3C[C@@H]2[C@@]2(C)CCCC(C)(C)[C@H]12 [Sucutinirane E]
IC50 (HL-60 [4]): 12 µM | IC50 (MCF7 [5]): 35 µM | IC50 (HCT-116 [6]): 36 µM | Activity (Plasmodium falciparum): inactive

CC(=O)O[C@H]1[C@H](O)[C@H]2C(C)(C)CCC[C@]2(C)[C@H]2Cc3occc3[C@H](C)[C@H]12 [Sucutinirane F]
IC50 (HL-60 [4]): 7.5 µM | IC50 (MCF7 [5]): 18 µM | IC50 (HCT-116 [6]): 30 µM | Activity (Plasmodium falciparum): inactive
